Experimental data: ChEMBL document CHEMBL4229550, “An antimycobacterial pleuromutilin analogue effective against dormant bacilli” (Bioorg Med Chem, 2018)
Values after ≈ are worked out from the molar mass of the structure shown. Active and inactive are the calls of the source. The rule behind the calls is not given here.

What was measured:
[1] = system: Mycobacterium tuberculosis; test: Antibacterial activity against Mycobacterium tuberculosis; format: functional; conditions: read-out: MIC100
In short: (§1)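 Mtb H37Rv grown in 7H9/OADC at 37 °C with shaking to OD600 0.5. The 0.5-OD culture is exposed aerobically to serial dilutions for 15 days at 37 °C. Resazurin (0.02% stock) is then added for 4 h at 37 °C with shaking.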

[2] = system: Staphylococcus aureus; test: Antibacterial activity against Staphylococcus aureus ATCC 25923 incubated for 24 hrs under aerobic condition by MABA; format: functional; conditions: ATCC 25923, 24 h, read-out: MIC100
In short: (§2)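 Mid-log cultures at OD 0.5 were exposed to serial dilutions under aerobic conditions at 37 °C for 24 h. Resazurin was then added from a 0.08% stock for 1 h. MIC100 was the lowest concentration where the dye stayed blue (pink means growth). Absorbance was also read at 570 and 600 nm.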

[3] = system: Mycolicibacterium smegmatis; test: Antibacterial activity against Mycobacterium smegmatis ATCC 607 incubated for 48 hrs under aerobic condition by MABA; format: functional; conditions: ATCC 607, 48 h, read-out: MIC100
In short: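 Mid-log culture at OD 0.5 was incubated with serial dilutions aerobically at 37 °C for 48 h. Resazurin was then added from a 0.08% stock for 1 h. MIC100 was the lowest concentration that stayed blue; absorbance was also read at 570/600 nm.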

[4] = system: Escherichia coli; test: Antibacterial activity against Escherichia coli ATCC 10798 incubated for 24 hrs under aerobic condition by MABA; format: functional; conditions: ATCC 10798, 24 h, read-out: MIC100; in short: as §2
[5] = system: Bacillus subtilis; test: Bactericidal activity against Bacillus subtilis ATCC 6051 incubated for 24 hrs under aerobic condition by MABA; format: functional; conditions: ATCC 6051, 24 h
[6] = system: Streptococcus pneumoniae; test: Bactericidal activity against Streptococcus pneumoniae ATCC 6301 incubated for 24 hrs under aerobic condition by MABA; format: functional; conditions: ATCC 6301, 24 h
[7] = system: Staphylococcus aureus; test: Antibacterial activity against Staphylococcus aureus BAA 44 incubated for 24 hrs under aerobic condition by MABA; format: functional; conditions: BAA 44, 24 h, read-out: MIC100; in short: as §2
[8] = system: Staphylococcus aureus; test: Antibacterial activity against Staphylococcus aureus incubated for 24 hrs under aerobic condition by MABA; format: functional; conditions: read-out: MIC100
In short: (§3)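 Resazurin was then added from a 0.08% stock for 1 h. MIC100 was the lowest concentration where the dye stayed blue (pink means growth). Absorbance was also read at 570 and 600 nm.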

[9] = system: Staphylococcus aureus; test: Bactericidal activity against Staphylococcus aureus ATCC 25923 incubated for 24 hrs under aerobic condition by MABA; format: functional; conditions: ATCC 25923, 24 h
[10] = system: Streptococcus pneumoniae; test: Antibacterial activity against Streptococcus pneumoniae ATCC 6301 incubated for 24 hrs under aerobic condition by MABA; format: functional; conditions: ATCC 6301, 24 h, read-out: MIC100; in short: as §2
[11] = system: Escherichia coli; test: Inhibition of protein translation/transcription in Escherichia coli S30 cell extract at 0.1 ug/ml using circular DNA with pBESTluc after 60 mins by luciferase reporter gene assay; format: functional
In short: (§4)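 Coupled transcription/translation used E. coli S30 extract, amino acid mix and premix, with the pBESTluc template carrying firefly luciferase under the tac promoter. Compounds were added in DMSO and reactions were started with DNA. Incubation was 60 min at 37 °C, stopped on ice, and luciferase was read after adding assay substrate.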

[12] = system: Enterococcus faecalis; test: Antibacterial activity against Enterococcus faecalis ATCC 349 incubated for 24 hrs under aerobic condition by MABA; format: functional; conditions: ATCC 349, 24 h, read-out: MIC100; in short: as §2
[13] = system: Enterococcus faecalis; test: Bactericidal activity against Enterococcus faecalis ATCC 349 incubated for 24 hrs under aerobic condition by MABA; format: functional; conditions: ATCC 349, 24 h
[14] = system: Streptococcus salivarius; test: Antibacterial activity against Streptococcus salivarius […] incubated for 24 hrs under aerobic condition by MABA; format: functional; conditions: read-out: MIC100; in short: as §3
[15] = Selectivity index, ratio of IC50 for African green monkey Vero cells to MIC100 for replicating Mycobacterium tuberculosis H37Rv by MABA; format: toxicity; conditions: read-out: Selectivity Index
In short: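 Vero cells are cultured in EMEM with 10% FBS and exposed for 72 h to 0.78–200 µg/mL. Medium is switched to phenol-red-free EMEM, MTT is added, and formazan is read at 570 nm to give IC50. The selectivity index is Vero IC50 divided by the MABA MIC.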

[16] = system: Clostridioides difficile; test: Bactericidal activity against Clostridium difficile ATCC 700057 incubated for 24 hrs […] by MABA; format: functional; conditions: ATCC 700057, 24 h
[17] = system: Staphylococcus aureus; test: Antibacterial activity against Staphylococcus aureus BAA 2094 incubated for 24 hrs under aerobic condition by MABA; format: functional; conditions: BAA 2094, 24 h, read-out: MIC100; in short: as §3
[18] = system: Klebsiella pneumoniae; test: Antibacterial activity against Klebsiella pneumoniae ATCC 12019 incubated for 24 hrs under aerobic condition by MABA; format: functional; conditions: ATCC 12019, 24 h, read-out: MIC100; in short: as §2
[19] = Half life in Sprague-Dawley rat liver microsomes at 500 ng/ml preincubated for 5 mins followed by NADPH addition by C-MS/MS analysis; format: ADME, microsome
[20] = system: Mycobacterium tuberculosis; test: Antibacterial activity against replicating Mycobacterium tuberculosis H37Rv incubated for 15 days under aerobic condition by MABA; format: functional; conditions: 360 h, read-out: MIC100; in short: as §1
[21] = system: Vero; test: Cytotoxicity against African green monkey Vero cells assessed as reduction in cell viability after 72 hrs by MTT assay; format: cell-based; conditions: Chlorocebus sabaeus
In short: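 Vero cells were grown in complete EMEM with 10% FBS and exposed for 72 h to 0.78–200 µg/mL. The medium was then swapped for phenol-red-free EMEM and MTT was added. Formazan absorbance was read at 570 nm to give IC50.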

[22] = system: Mycolicibacterium smegmatis; test: Bactericidal activity against Mycobacterium smegmatis ATCC 607 incubated for 48 hrs under aerobic condition by MABA; format: functional; conditions: ATCC 607, 48 h
[23] = system: Staphylococcus aureus; test: Bactericidal activity against Staphylococcus aureus BAA 1683 incubated for 24 hrs under aerobic condition by MABA; format: functional; conditions: BAA 1683, 24 h
[24] = system: Erythrocyte; test: Hemolytic activity in sheep erythrocytes after 2 hrs; format: ADME, cell-based; conditions: Ovis aries
In short: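 Washed heparinized sheep erythrocytes at 3% in buffer pH 7.4 were treated with 2–200 µg/mL for 2 h at 37 °C with gentle shaking. Triton X-100 (0.01–1%) was the positive control and PEG:H2O diluent the negative control. Released hemoglobin was read at OD540 and % hemolysis calculated against both controls.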

[25] = system: Staphylococcus aureus; test: Bactericidal activity against Staphylococcus aureus incubated for 24 hrs under aerobic condition by MABA; format: functional
[26] = system: Klebsiella pneumoniae; test: Bactericidal activity against Klebsiella pneumoniae ATCC 12019 incubated for 24 hrs under aerobic condition by MABA; format: functional; conditions: ATCC 12019, 24 h
[27] = system: Escherichia coli; test: Inhibition of protein translation/transcription in Escherichia coli S30 cell extract at 0.5 ug/ml using circular DNA with pBESTluc after 60 mins by luciferase reporter gene assay; format: functional; in short: as §4
[28] = system: Acinetobacter baumannii; test: Antibacterial activity against Acinetobacter baumannii ATCC 19606 incubated for 24 hrs under aerobic condition by MABA; format: functional; conditions: ATCC 19606 = CIP 70.34 = JCM 6841, 24 h, read-out: MIC100; in short: as §2
[29] = system: Enterococcus faecalis; test: Bactericidal activity against Enterococcus faecalis ATCC 19433 incubated for 24 hrs under aerobic condition by MABA; format: functional; conditions: ATCC 19433, 24 h
[30] = system: Mycobacterium tuberculosis; test: Bactericidal activity against Mycobacterium tuberculosis H37Rv at 2 times MIC measured every 24 hrs up to 12 days by time kill assay relative to control; format: functional
In short: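 Mid-log H37Rv (OD 0.5) is diluted to OD 0.25 and exposed at MIC, 2×MIC or 4×MIC. Every 24 h cultures are diluted 10- to 10,000-fold and plated on 7H10/OADC agar. Plates are incubated 15 days at 37 °C before colony counts.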

[31] = system: Acinetobacter baumannii; test: Bactericidal activity against Acinetobacter baumannii ATCC 19606 incubated for 24 hrs under aerobic condition by MABA; format: functional; conditions: ATCC 19606 = CIP 70.34 = JCM 6841, 24 h
[32] = system: Staphylococcus aureus; test: Antibacterial activity against Staphylococcus aureus BAA 1683 incubated for 24 hrs under aerobic condition by MABA; format: functional; conditions: BAA 1683, 24 h, read-out: MIC100; in short: as §2
[33] = system: Streptococcus salivarius; test: Bactericidal activity against Streptococcus salivarius ATCC 6301 incubated for 24 hrs under aerobic condition by MABA; format: functional; conditions: ATCC 6301, 24 h
[34] = system: Enterococcus faecalis; test: Antibacterial activity against Enterococcus faecalis ATCC 19433 incubated for 24 hrs under aerobic condition by MABA; format: functional; conditions: ATCC 19433, 24 h, read-out: MIC100; in short: as §2
[35] = system: Bacillus subtilis; test: Antibacterial activity against Bacillus subtilis ATCC 6051 incubated for 24 hrs under aerobic condition by MABA; format: functional; conditions: ATCC 6051, 24 h, read-out: MIC100; in short: as §2
[36] = system: Staphylococcus aureus; test: Bactericidal activity against Staphylococcus aureus BAA 44 incubated for 24 hrs under aerobic condition by MABA; format: functional; conditions: BAA 44, 24 h
[37] = system: Staphylococcus aureus; test: Bactericidal activity against Staphylococcus aureus BAA 2094 incubated for 24 hrs under aerobic condition by MABA; format: functional; conditions: BAA 2094, 24 h
[38] = system: Escherichia coli; test: Bactericidal activity against Escherichia coli ATCC 10798 incubated for 24 hrs under aerobic condition by MABA; format: functional; conditions: ATCC 10798, 24 h
[39] = system: Mycobacterium tuberculosis; test: Bactericidal activity against replicating Mycobacterium tuberculosis H37Rv incubated for 15 days under aerobic condition by MABA; format: functional; conditions: 360 h; in short: as §1
[40] = Apparent permeability from basolateral to apical side in human Caco2 cells at 10 uM after 2 hrs by LC-MS/MS analysis; format: ADME, cell-based; conditions: caco-2, 2 h

CC[C@]1(C)C[C@@H](OC(=O)CSC(C)(C)CNC(=O)[C@H](N)CC(C)C)[C@]2(C)[C@H](C)CC[C@]3(CCC(=O)[C@H]32)[C@@H](C)[C@@H]1O
MIC [1]: < 6.25 µg/mL | MIC [2]: > 25 µg/mL | MIC [3]: 6.25 µg/mL (≈ 10.8 µM) | MIC [4]: 12.5 µg/mL (≈ 21.5 µM) | MBC [5]: 25 µg/mL (≈ 43 µM) | MBC [6]: > 25 µg/mL | MIC [7]: > 25 µg/mL | MIC [8]: 0.4 µg/mL (≈ 0.689 µM) | MBC [9]: > 25 µg/mL | MIC [10]: 25 µg/mL (≈ 43 µM) | inhibition [11]: Active | MIC [12]: > 25 µg/mL | MBC [13]: > 25 µg/mL | MIC [14]: 0.4 µg/mL (≈ 0.689 µM) | selectivity ratio [15]: 32 | MBC [16]: 1.56 µg/mL (≈ 2.69 µM) | MIC [17]: > 25 µg/mL | MIC [18]: 25 µg/mL (≈ 43 µM) | t1/2 [19]: < 5 min | MIC [20]: 0.78 µg/mL (≈ 1.34 µM) | IC50 [21]: 25 µg/mL (≈ 43 µM) | MBC [22]: 25 µg/mL (≈ 43 µM) | MBC [23]: > 25 µg/mL | IC50 [24]: > 200 µM | MBC [25]: 0.8 µg/mL (≈ 1.38 µM) | MBC [26]: > 25 µg/mL | inhibition [27]: Active | MIC [28]: 9.38 µg/mL (≈ 16.1 µM) | MBC [29]: 25 µg/mL (≈ 43 µM) | Activity [30]: 100% | MBC [31]: 12.5 µg/mL (≈ 21.5 µM) | MIC [32]: > 25 µg/mL | MBC [33]: > 25 µg/mL | MIC [34]: 12.5 µg/mL (≈ 21.5 µM) | MIC [35]: 12.5 µg/mL (≈ 21.5 µM) | MBC [36]: > 25 µg/mL | MBC [37]: > 25 µg/mL | MBC [38]: > 25 µg/mL | MBC [39]: 0.77 µg/mL (≈ 1.33 µM)

CNC(=C[N+](=O)[O-])NCCSCc1ccc(CN(C)C)o1 [RANITIDINE]
Papp [40]: 1.14 ×10⁻⁶ cm/s

CCCCCCCCCCCCC/C=C/C(=O)N[C@H]1[C@H](O[C@H]2O[C@H](CO)[C@@H](O)[C@H](O)[C@H]2NC(C)=O)O[C@H](CC(O)[C@H]2O[C@@H](n3ccc(=O)[nH]c3=O)[C@H](O)[C@@H]2O)[C@H](O)[C@@H]1O (stereo partly drawn)
MIC [20]: 12.5 µg/mL (≈ 14.8 µM) | IC50 [21]: 0.18 µg/mL (≈ 0.213 µM) | IC50 [24]: 15 µM
